Experimental data published in article PMC8484140 (Targeted Oncology, 2021).

Assays:
Safety evaluation = format: in vivo, human
[1] = format: in vivo, human
[2] = system: HR+/HER2− advanced breast cancer; test: Efficacy by RECIST 1.1, Stage I/II patients; format: in vivo, human; details: for Clinical response: CR (number of patients) / Clinical response: PD (number of patients) / Clinical response: PR (number of patients) / Clinical response: SD (number of patients): with exemestane in Stage II
[3] = system: HR+/HER2− advanced breast cancer; test: Efficacy by RECIST 1.1, additional 21 patients; format: in vivo, human
Summary of the method: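 Additional cohort of 21 postmenopausal women aged ≤65 years. All had ER- and/or PR-positive (>1%) disease, ECOG 0–1 and progression after letrozole/anastrozole, with no prior HDAC inhibitor. […] Response was assessed by RECIST 1.1, with CR/PR confirmed at least 4 weeks after the initial response.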

[4] = system: estrogen receptor-positive advanced breast cancer; details: entinostat plus exemestane; prolonged from 19.8; cited from earlier work
[5] = Stage II, 3 mg/week + exemestane 25 mg/day, n=2
[6] = Stage II, 5 mg/week + exemestane 25 mg/day, n=14
[7] = additional 21 patients, entinostat 5 mg/week + exemestane 25 mg/day

## Nc1ccccc1NC(=O)c1ccc(CNC(=O)OCc2cccnc2)cc1 [Entinostat]
Safety evaluation; Chinese patients
  Tolerability of entinostat in combination with exemestane: well tolerated
Safety evaluation; [5]
  AKP elevation, entinostat-related AE of all grades: 0 No. (%)
  ALT elevation, entinostat-related AE of all grades: 0 No. (%)
  AST elevation, entinostat-related AE of all grades: 0 No. (%)
  Abdominal pain, entinostat-related AE of all grades: 0 No. (%)
  Anemia, entinostat-related AE of all grades: 0 No. (%)
  Back pain, entinostat-related AE of all grades: 0 No. (%)
  Chest pain, entinostat-related AE of all grades: 0 No. (%)
  Creatine increase, entinostat-related AE of all grades: 0 No. (%)
  Creatinine phosphokinase increase, entinostat-related AE of all grades: 0 No. (%)
  Debilitation, entinostat-related AE of all grades: 0 No. (%)
  Diarrhea, entinostat-related AE of all grades: 0 No. (%)
  Fatigue, entinostat-related AE of all grades: 0 No. (%)
  Flatulence, entinostat-related AE of all grades: 0 No. (%)
  Headache, entinostat-related AE of all grades: 0 No. (%)
  Hypoalbuminemia, entinostat-related AE of all grades: 0 No. (%)
  Hypocalcemia, entinostat-related AE of all grades: 0 No. (%)
  Hypokalemia, entinostat-related AE of all grades: 0 No. (%)
  Hypoproteinemia, entinostat-related AE of all grades: 0 No. (%)
  LDH increase, entinostat-related AE of all grades: 0 No. (%)
  Leukopenia, entinostat-related AE of all grades: 0 No. (%)
  Limb pain, entinostat-related AE of all grades: 0 No. (%)
  Nausea, entinostat-related AE of all grades: 0 No. (%)
  Neutropenia, entinostat-related AE of all grades: 2 (100) No. (%)
  Palpitation, entinostat-related AE of all grades: 0 No. (%)
  Serum Ca^2+ decrease, entinostat-related AE of all grades: 0 No. (%)
  Serum Na+ decrease, entinostat-related AE of all grades: 0 No. (%)
  Serum albumin decrease, entinostat-related AE of all grades: 0 No. (%)
  Serum phosphate decrease, entinostat-related AE of all grades: 0 No. (%)
  Serum urea increase, entinostat-related AE of all grades: 0 No. (%)
  Thrombocytopenia, entinostat-related AE of all grades: 0 No. (%)
  Γ-GT elevation, entinostat-related AE of all grades: 0 No. (%)
  α-HBDH elevation, entinostat-related AE of all grades: 0 No. (%)
Safety evaluation; Stage II, 3 mg/week group + exemestane
  Grade 3 AE: no grade 3 AE occurred
Safety evaluation; Stage II, 5 mg entinostat group, 1/14
  CTCAE grade 3 arrhythmia requiring medical care: 7.1%
Safety evaluation; [6]
  AKP elevation, entinostat-related AE of all grades: 4 (28.6) No. (%)
  ALT elevation, entinostat-related AE of all grades: 0 No. (%)
  AST elevation, entinostat-related AE of all grades: 2 (14.3) No. (%)
  Abdominal pain, entinostat-related AE of all grades: 0 No. (%)
  Anemia, entinostat-related AE of all grades: 5 (35.7) No. (%)
  Back pain, entinostat-related AE of all grades: 0 No. (%)
  Chest pain, entinostat-related AE of all grades: 0 No. (%)
  Creatine increase, entinostat-related AE of all grades: 4 (28.6) No. (%)
  Creatinine phosphokinase increase, entinostat-related AE of all grades: 6 (42.9) No. (%)
  Debilitation, entinostat-related AE of all grades: 0 No. (%)
  Diarrhea, entinostat-related AE of all grades: 3 (21.4) No. (%)
  Fatigue, entinostat-related AE of all grades: 0 No. (%)
  Flatulence, entinostat-related AE of all grades: 0 No. (%)
  Headache, entinostat-related AE of all grades: 0 No. (%)
  Hypoalbuminemia, entinostat-related AE of all grades: 3 (21.4) No. (%)
  Hypocalcemia, entinostat-related AE of all grades: 2 (14.3) No. (%)
  Hypokalemia, entinostat-related AE of all grades: 2 (14.3) No. (%)
  Hypoproteinemia, entinostat-related AE of all grades: 3 (21.4) No. (%)
  LDH increase, entinostat-related AE of all grades: 2 (14.3) No. (%)
  Leukopenia, entinostat-related AE of all grades: 10 (71.4) No. (%)
  Limb pain, entinostat-related AE of all grades: 2 (14.3) No. (%)
  Nausea, entinostat-related AE of all grades: 0 No. (%)
  Neutropenia, entinostat-related AE of all grades: 10 (71.4) No. (%)
  Palpitation, entinostat-related AE of all grades: 0 No. (%)
  Serum Ca^2+ decrease, entinostat-related AE of all grades: 2 (14.3) No. (%)
  Serum Na+ decrease, entinostat-related AE of all grades: 2 (14.3) No. (%)
  Serum albumin decrease, entinostat-related AE of all grades: 2 (14.3) No. (%)
  Serum phosphate decrease, entinostat-related AE of all grades: 7 (50) No. (%)
  Serum urea increase, entinostat-related AE of all grades: 2 (14.3) No. (%)
  Thrombocytopenia, entinostat-related AE of all grades: 6 (42.9) No. (%)
  Γ-GT elevation, entinostat-related AE of all grades: 3 (21.4) No. (%)
  α-HBDH elevation, entinostat-related AE of all grades: 2 (14.3) No. (%)
Safety evaluation; Stage II, 5 mg/week group + exemestane
  Number of CTCAE grade ≥ 3 AEs: 38
[1]; [7]
  Grade 3/4 anemia: 9.5%
  Grade 3/4 fatigue: 9.5%
  Grade 3/4 neutropenia: 38%
  Grade 3/4 thrombocytopenia: 9.5%
[1]; entinostat in combination with exemestane, as quoted in Discussion
  Occurrence rate of thrombocytopenia: 10%
[2]; 3 mg (n = 2)
  Clinical response: CR (number of patients): 0
  Clinical response: PD (number of patients): 1
  Clinical response: PR (number of patients): 0
  Clinical response: SD (number of patients): 1
[2]; 5 mg (n = 9)
  Clinical response: CR (number of patients): 0
  Clinical response: PD (number of patients): 6
  Clinical response: PR (number of patients): 2
  Clinical response: SD (number of patients): 1
[2]; 5 mg group, from first dose of entinostat, 95% CI: 78–201
  PFS: 85.5 days
[2]; 7 mg→5 mg (n = 3)
  Clinical response: CR (number of patients): 0
  Clinical response: PD (number of patients): 2
  Clinical response: PR (number of patients): 0
  Clinical response: SD (number of patients): 1
[2]; 14 evaluated patients, 2/14
  Overall response rate (ORR, CR+PR): 14.3%
[2]; 14 evaluated patients, all cohorts
  Patients achieving CR: none
[2]; 14 evaluated patients, all three treatment groups
  Patients with stable disease: Three
[2]; 14 evaluated patients, three groups
  Patients with PD: Nine
[2]; extended treatment stage, entinostat 3 or 5 mg/week + exemestane 25 mg/day
  Patients with stable disease (> 12 weeks): three
[3]; 21 patients, entinostat 5 mg + exemestane 25 mg, 95% CI: 1.17–30.38
  ORR (CR+PR): 9.52%
[3]; 21 patients, entinostat 5 mg + exemestane 25 mg, 95% CI: 21.82–65.98
  Clinical benefit rate (CBR, CR+PR+SD over 24 weeks): 42.86%
[3]; [7]
  Median progression-free survival: 9.41 months
[4]
  Overall survival (OS): 28.1 months
